# Experimental data published in ChEMBL document CHEMBL4184273, “Discovery of chromenes as inhibitors of macrophage migration inhibitory factor” (Bioorg Med Chem, 2018).
# Calls of active or inactive are those of the source. The rule behind the calls is not given here.
# Columns and labels:
# [1] = molecular target: T1, Macrophage migration inhibitory factor (Homo sapiens) (UniProt P14174); assay: Inhibition of recombinant His-tagged MIF tautomerase activity (unknown origin) at 25 uM using 4-HPP as substrate relative to control
# T1 sequence (whole entry): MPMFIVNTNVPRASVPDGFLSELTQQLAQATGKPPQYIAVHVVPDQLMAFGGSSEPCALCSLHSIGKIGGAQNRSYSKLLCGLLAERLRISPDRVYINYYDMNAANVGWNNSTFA
# Procedure, shortened: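 Single-point screen at final inhibitor 25 µM in 5% DMSO (from 10 mM DMSO stocks diluted in 0.4 M boric acid pH 6.2). MIF final 340 nM; reaction started with 4-HPP (final 0.5 mM; pre-equilibrated overnight in 50 mM ammonium acetate pH 6.0). Absorbance at 306 nm followed over time. Vehicle control 5% DMSO; no-MIF negative control. Mean of at least 2 independent experiments.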
# [2] = molecular target: T1, Macrophage migration inhibitory factor (Homo sapiens); assay: (§1) Inhibition of recombinant His-tagged MIF tautomerase activity (unknown origin) using 4-HPP as substrate pretreated for 40 mins followed by substrate addition
# Procedure, shortened: (§2)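 Time-dependence test: inhibitor (125–0 µM, 1.6-fold series in 5% DMSO) preincubated with MIF (340 nM) for 2 or 40 min before 4-HPP was added (final 0.5 mM). IC50 curves were built from the 306 nm absorbance increase in boric acid pH 6.2, and the two preincubation times were compared.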
# [3] = molecular target: T1, Macrophage migration inhibitory factor (Homo sapiens); assay: Time-dependent inhibition of recombinant His-tagged MIF tautomerase activity (unknown origin) using 4-HPP as substrate; procedure, shortened: as §2
# [4] = molecular target: T2, Macrophage migration inhibitory factor (Homo sapiens, UniProt P14174); assay: Inhibition of recombinant His-tagged MIF tautomerase activity (unknown origin) using 4-HPP as substrate
# T2 sequence (P14174 whole entry): T1 sequence (whole entry)
# [5] = molecular target: T1, Macrophage migration inhibitory factor (Homo sapiens); assay: (§3) Inhibition of recombinant His-tagged MIF tautomerase activity (unknown origin) using 4-HPP as substrate pretreated for 2 mins followed by substrate addition; procedure, shortened: as §2
# [6] = molecular target: T1, Macrophage migration inhibitory factor (Homo sapiens); assay: Reversible inhibition of recombinant His-tagged MIF tautomerase activity (unknown origin) assessed as recovery of enzyme activity at 125 uM using 4-HPP as substrate by substrate dilution method
# Procedure, shortened: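 Jump-dilution: MIF (34 µM) was mixed with inhibitor (125 µM, 5% DMSO), then diluted 100-fold into 4-HPP (0.5 mM) in boric acid. Absorbance at 306 nm was plotted against time to follow activity recovery. The control was treated the same way with 5% DMSO and no inhibitor.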
# [7] = molecular target: T2, Macrophage migration inhibitory factor; assay: as §1; procedure, shortened: as §2
# [8] = molecular target: T2, Macrophage migration inhibitory factor; assay: as §3; procedure, shortened: as §2
inhibition [1] [%],Structure (SMILES),other results
40,CC(C)CN1C(=O)CC2C(=C(N)Oc3cc(OCc4ccc(Cl)cc4)ccc32)C1=O (stereo not given),
0,Cc1ccc2c(c1)OC(N)=C1C(=O)N(Cc3ccncc3)C(=O)CC12 (stereo not given),
25,COc1ccc2c(c1)OC(N)=C1C(=O)N(Cc3cccc4ccccc34)C(=O)CC12 (stereo not given),
0,Cc1ccc2c(c1)OC(N)=C1C(=O)N(Cc3ccc(N)cc3)C(=O)CC12 (stereo not given),
5,Cc1ccc2c(c1)OC(N)=C1C(=O)N(CCc3ccc(Cl)cc3)C(=O)CC12 (stereo not given),
45,NC1=C2C(=O)N(Cc3ccc(N)cc3)C(=O)CC2c2ccc(OCc3ccc(Cl)cc3)cc2O1 (stereo not given),
50,CCOc1ccc2c(c1)OC(N)=C1C(=O)N(Cc3cccc4ccccc34)C(=O)CC12 (stereo not given),
0,COc1ccc2c(c1)OC(N)=C1C(=O)N(Cc3ccc(N)cc3)C(=O)CC12 (stereo not given),
0,NC1=C2C(=O)N(Cc3ccc(N)cc3)C(=O)CC2c2ccccc2O1 (stereo not given),
0,COc1ccc2c(c1)OC(N)=C1C(=O)N(Cc3ccncc3)C(=O)CC12 (stereo not given),
0,Cc1ccc2c(c1)C1CC(=O)N(CC(C)C)C(=O)C1=C(N)O2 (stereo not given),
10,CCOCCN1C(=O)CC2C(=C(N)Oc3cc(OCc4ccc(Cl)cc4)ccc32)C1=O (stereo not given),
0,CCOc1ccc2c(c1)OC(N)=C1C(=O)N(Cc3ccc(N)cc3)C(=O)CC12 (stereo not given),
80,NC1=C2C(=O)N(CCc3ccc(Cl)cc3)C(=O)CC2c2ccc(OCc3ccc(Cl)cc3)cc2O1 (stereo not given),IC50 [4]: 13 µM
20,Cc1ccc2c(c1)OC(N)=C1C(=O)N(CCc3ccc(Cl)cc3Cl)C(=O)CC12 (stereo not given),
0,COc1ccc2c(c1)OC(N)=C1C(=O)N(Cc3cccnc3)C(=O)CC12 (stereo not given),
15,COc1ccc2c(c1)OC(N)=C1C(=O)N(CC(C)C)C(=O)CC12 (stereo not given),
10,CCOc1ccc2c(c1)OC(N)=C1C(=O)N(CC(C)C)C(=O)CC12 (stereo not given),
15,NC1=C2C(=O)N(CCc3ccc(Cl)cc3)C(=O)CC2c2ccccc2O1 (stereo not given),
10,C=CCN1C(=O)CC2C(=C(N)Oc3cc(OCc4ccc(Cl)cc4)ccc32)C1=O (stereo not given),
10,CCOc1ccc2c(c1)OC(N)=C1C(=O)N(Cc3cccnc3)C(=O)CC12 (stereo not given),
70,NC1=C2C(=O)N(CCc3c[nH]c4ccccc34)C(=O)CC2c2ccc(OCc3ccc(Cl)cc3)cc2O1 (stereo not given),IC50 [4]: 8 µM
10,Cc1ccc2c(c1)C1CC(=O)N(Cc3ccc(N)cc3)C(=O)C1=C(N)O2 (stereo not given),
15,NC1=C2C(=O)N(Cc3ccncc3)C(=O)CC2c2ccc(OCc3ccc(Cl)cc3)cc2O1 (stereo not given),
0,COc1ccc2c(c1)OC(N)=C1C(=O)N(Cc3ccco3)C(=O)CC12 (stereo not given),
0,CCOc1ccc2c(c1)OC(N)=C1C(=O)N(Cc3ccncc3)C(=O)CC12 (stereo not given),
80,CCCCCCCCCCCCN1C(=O)CC2C(=C(N)Oc3cc(OCc4ccc(Cl)cc4)ccc32)C1=O (stereo not given),IC50 [4]: 7.1 µM
30,CCOc1ccc2c(c1)OC(N)=C1C(=O)N(CCc3ccc(Cl)cc3Cl)C(=O)CC12 (stereo not given),

# Continued, molecule first:
Structure (SMILES),inhibition [1] [%],other results
COCCN1C(=O)CC2C(=C(N)Oc3cc(C)ccc32)C1=O (stereo not given),0,
COc1ccc2c(c1)OC(N)=C1C(=O)N(CCc3cccs3)C(=O)CC12 (stereo not given),15,
Cc1ccc2c(c1)C1CC(=O)N(CCc3ccc(Cl)cc3Cl)C(=O)C1=C(N)O2 (stereo not given),20,
CCN(CC)CCCN1C(=O)CC2C(=C(N)Oc3ccc(C)cc32)C1=O (stereo not given),0,
Cc1ccc2c(c1)OC(N)=C1C(=O)N(CCc3c[nH]c4ccccc34)C(=O)CC12 (stereo not given),55,inhibition [2]: Active; TDI [3]: inactive; IC50 [4]: 6.2 µM; inhibition [5]: Active
Cc1ccc2c(c1)OC(N)=C1C(=O)N(Cc3cccc4ccccc34)C(=O)CC12 (stereo not given),35,
COc1ccc2c(c1)OC(N)=C1C(=O)N(CCCN(C)C)C(=O)CC12 (stereo not given),0,
CCOCCN1C(=O)CC2C(=C(N)Oc3cc(OCC)ccc32)C1=O (stereo not given),0,
NC1=C2C(=O)N(CCc3c[nH]c4ccccc34)C(=O)CC2c2ccccc2O1 (stereo not given),15,
CCCCCCCCCCCCN1C(=O)CC2C(=C(N)Oc3ccc(C)cc32)C1=O (stereo not given),50,
COc1ccc2c(c1)OC(N)=C1C(=O)N(CCCN3CCOCC3)C(=O)CC12 (stereo not given),0,
CCCCCCCCCCCCN1C(=O)CC2C(=C(N)Oc3ccccc32)C1=O (stereo not given),60,inhibition [6]: Active; IC50 [7]: 13.8 µM; TDI [3]: inactive; IC50 [4]: 18 µM; IC50 [8]: 13.5 µM
Cc1ccc2c(c1)C1CC(=O)N(Cc3ccco3)C(=O)C1=C(N)O2 (stereo not given),15,
COc1ccc2c(c1)OC(N)=C1C(=O)N(CCO)C(=O)CC12 (stereo not given),0,
NC1=C2C(=O)N(CCO)C(=O)CC2c2ccccc2O1 (stereo not given),0,
Cc1ccc2c(c1)C1CC(=O)N(CCO)C(=O)C1=C(N)O2 (stereo not given),0,
Cc1ccc2c(c1)C1CC(=O)N(Cc3cccnc3)C(=O)C1=C(N)O2 (stereo not given),0,
CCCCCCCCCCCCN1C(=O)CC2C(=C(N)Oc3cc(OCC)ccc32)C1=O (stereo not given),60,IC50 [4]: 21 µM
Cc1ccc2c(c1)C1CC(=O)N(CCc3c[nH]c4ccccc34)C(=O)C1=C(N)O2 (stereo not given),25,
Cc1ccc2c(c1)OC(N)=C1C(=O)N(CCCN(C)C)C(=O)CC12 (stereo not given),0,
Cc1ccc2c(c1)C1CC(=O)N(Cc3ccncc3)C(=O)C1=C(N)O2 (stereo not given),0,
COCCCN1C(=O)CC2C(=C(N)Oc3cc(OC)ccc32)C1=O (stereo not given),0,
C#CCN1C(=O)CC2C(=C(N)Oc3cc(C)ccc32)C1=O (stereo not given),0,
CCOc1ccc2c(c1)OC(N)=C1C(=O)N(CCc3c[nH]c4ccccc34)C(=O)CC12 (stereo not given),10,
NC1=C2C(=O)N(Cc3ccco3)C(=O)CC2c2ccccc2O1 (stereo not given),0,
C#CCN1C(=O)CC2C(=C(N)Oc3cc(OC)ccc32)C1=O (stereo not given),0,
CCOc1ccc2c(c1)OC(N)=C1C(=O)N(CCCN3CCOCC3)C(=O)CC12 (stereo not given),0,
Cc1ccc2c(c1)C1CC(=O)N(CCc3cccs3)C(=O)C1=C(N)O2 (stereo not given),10,
Cc1ccc2c(c1)C1CC(=O)N(CCN3CCOCC3)C(=O)C1=C(N)O2 (stereo not given),0,
